# Experimental data from ChEMBL document CHEMBL1124528, “Tetrahydrothiadiazoloisoquinolines: synthesis and inhibition of phenylethanolamine-N-methyltransferase” (J Med Chem, 1989).
# Columns and labels:
# [1] = test system: Phenylethanolamine N-methyltransferase (rabbit); experiment: Ability to inhibit rabbit adrenal phenylethanolamine N-methyl-transferase norepinephrine to epinephrine (E13), in vitro, at 10 e-6 M; details: Oryctolagus cuniculus
# Mus musculus [2] = experiment: Minimum active dose that causes decrease in endogenous epinephrine/norepinephrine ratio, when administered perorally in mice; type: functional
# Procedure, shortened: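 Mice given compound orally, b.i.d., as chronic dosing, then adrenal gland E and NE content measured to give the E/NE ratio. Minimum active dose is the lowest dose giving p < 0.05 vs control by Student's t test.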
# Rattus norvegicus = experiment: Ability to inhibit [3H]epinephrine biosynthesis was determined in the adrenal medulla of rats by administering 3 mg/kg of compound orally.; type: functional; details: po
# Mus musculus [3] = experiment: Maximum inactive dose that causes decrease in endogenous adrenal epinephrine/norepinephrine ratio, when administered perorally in mice
# [4] = test system: Phenylethanolamine N-methyltransferase (rabbit); experiment: Ability to inhibit rabbit adrenal PNMT norepinephrine to epinephrine (E13), in vitro, at 10 e-6 M; details: Oryctolagus cuniculus
# [5] = test system: Phenylethanolamine N-methyltransferase (rabbit); experiment: Ability to inhibit rabbit adrenal PNMT norepinephrine to epinephrine (E13), in vitro, at 10 e-4 M compound concentration.; details: Oryctolagus cuniculus
# Mus musculus [6] = experiment: Minimum active dose that causes decrease in endogenous adrenal epinephrine/norepinephrine ratio, when administered perorally in mice; type: functional
# Procedure, shortened: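 Mice dosed orally b.i.d. (chronic administration), then adrenal E and NE content measured and the decrease in E/NE ratio determined. Minimum active dose is the lowest dose significant at p < 0.05 versus control by Student's t test.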
Compound,inhibition [1] [%],inhibition [4] [%],inhibition [5] [%],further results
c1ccc2c3c(ccc2c1)CCNC3,14,–,–,–
Cl.Clc1ccc2c(c1Cl)CNCC2,–,–,–,MAD (Mus musculus [2]): 5 mg/kg; inhibition in vivo at 3 mg/kg (Rattus norvegicus): 50%; MID (Mus musculus [3]): 2.5 mg/kg
c1nc2ccc3c(c2s1)CNCC3,24,–,–,–
Nc1nc2ccc3c(c2s1)CNCC3,–,15,41,–
c1nc2c3c(ccc2[nH]1)CCNC3,0,–,–,–
Oc1nc2c3c(ccc2[nH]1)CCNC3,–,1,4,–
Cl.c1cc2snnc2c2c1CCNC2,–,–,–,MAD (Mus musculus [6]): 12.5 mg/kg; inhibition in vivo at 3 mg/kg (Rattus norvegicus): 87%; MID (Mus musculus [3]): 6.25 mg/kg

# Further lines, with some results ahead:
inhibition [1] [%],inhibition [4] [%],inhibition [5] [%],Compound,further results
–,51,98,Clc1cc2snnc2c2c1CCNC2,–
91,–,–,c1cc2nnsc2c2c1CCNC2,–
–,3,37,Oc1nc2c3c(ccc2s1)CCNC3,–
20,–,–,c1cc2[nH]nnc2c2c1CCNC2,–
